Measurements from ChEMBL document CHEMBL5260844, “Optimization of PDE3A Modulators for SLFN12-Dependent Cancer Cell Killing” (ACS Med Chem Lett, 2019).
Values belong to the molecule of their own block, whether it stands above or below them. Activity calls are given as the source filed them. The calls are words filed in the database; no cut-off is given here.

Tests used:
[1] = system: HeLa; test: Cytotoxicity against human HeLa cells assessed as cell growth inhibition measured after 48 hrs by […] reagent based assay; assay type: functional
[2] = Microsomal stability in human liver microsomes assessed as parent compound remaining measured after 1 hr in presence of NADPH by UHPLC-MS analysis; assay type: ADME, Microsome; conditions: read-out: Stability
Outline: (§1)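 Test compound incubated with human or mouse liver microsomes. Percent remaining at 1 h reported as the average of three values.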

[3] = Microsomal stability in mouse liver microsomes assessed as parent compound remaining at 1 uM measured after 1 hr in presence of NADPH by UHPLC-MS analysis; assay type: ADME, Microsome; conditions: read-out: Stability; outline: as §1
[4] = Plasma protein binding in human incubated for 5 hrs by UPLC-MS method; assay type: ADME, cell-free; conditions: read-out: PPB (converted)
Outline: (§2)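 Plasma protein binding, human and mouse, reported as % bound, average of three values.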

[5] = Plasma protein binding in mouse incubated for 5 hrs by UPLC-MS method; assay type: ADME, cell-free; conditions: read-out: PPB (converted); outline: as §2
[6] = Stability in human plasma assessed as parent compound remaining after 5 hrs; assay type: ADME, cell-free; conditions: read-out: Stability
Outline: (§3)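 Human or mouse plasma incubation. Percent parent remaining at 5 h, average of three values.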

[7] = Stability in mouse plasma assessed as parent compound remaining after 5 hrs; assay type: ADME, cell-free; conditions: read-out: Stability; outline: as §3
[8] = system: A549; test: Cytotoxicity against human A549 cells assessed as cell growth inhibition upto 10 uM measured after 3 days by […] reagent based assay; conditions: time 72.0 hrs
[9] = molecular target: cGMP-inhibited 3',5'-cyclic phosphodiesterase 3A (Homo sapiens, UniProt Q14432); test: Inhibition of human N-terminal His-GST-tagged recombinant PDE3A (669-end residues) using fluorescent labelled cAMP as substrate
[10] = molecular target: cGMP-inhibited 3',5'-cyclic phosphodiesterase 3B (Homo sapiens, UniProt Q13370); test: Inhibition of human recombinant PDE3B
[11] = system: HCT-116; test: Cytotoxicity against human HCT-116 cells assessed as cell growth inhibition upto 10 uM measured after 48 hrs by […] reagent based assay; assay type: functional
Outline: (§4)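 Counterscreen viability assay in HCT116 colorectal cancer cells and IMR90 normal lung fibroblasts, run alongside DNMDP-sensitive lines.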

[12] = system: IMR-90; test: Cytotoxicity against human IMR-90 cells assessed as cell growth inhibition upto 10 uM measured after 48 hrs by […] reagent based assay; assay type: functional; outline: as §4
[13] = system: SK-MEL3; test: Cytotoxicity against human SK-MEL3 cells assessed as cell growth inhibition upto 10 uM measured after 48 hrs by […] reagent based assay; assay type: functional; conditions: SK-MEL3, 48 h
[14] = Selectivity ratio, ratio of IC50 for human PDE3A to EC50 for cytotoxicity against human HeLa cells
[15] = Selectivity ratio, ratio of IC50 for human PDE3B to EC50 for cytotoxicity against human HeLa cells
[16] = molecular target: Ribonuclease SLFN12 (Homo sapiens) (UniProt Q8IYM2); test: Stabilization of PDE3A/V5-epitope tagged SLFN12 interaction in human HeLa cells at 10 uM incubated for 8 hrs by immunoblotting analysis; assay type: cell-based
Outline: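 HeLa cells transfected with a plasmid expressing V5-tagged SLFN12, then exposed to 10 µM compound for 8 h. Lysates immunoprecipitated with anti-PDE3A antibody for endogenous PDE3A. Co-precipitated SLFN12-V5 detected by immunoblot with anti-V5 antibody.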

Chain of cGMP-inhibited 3',5'-cyclic phosphodiesterase 3B (Q13370 whole entry): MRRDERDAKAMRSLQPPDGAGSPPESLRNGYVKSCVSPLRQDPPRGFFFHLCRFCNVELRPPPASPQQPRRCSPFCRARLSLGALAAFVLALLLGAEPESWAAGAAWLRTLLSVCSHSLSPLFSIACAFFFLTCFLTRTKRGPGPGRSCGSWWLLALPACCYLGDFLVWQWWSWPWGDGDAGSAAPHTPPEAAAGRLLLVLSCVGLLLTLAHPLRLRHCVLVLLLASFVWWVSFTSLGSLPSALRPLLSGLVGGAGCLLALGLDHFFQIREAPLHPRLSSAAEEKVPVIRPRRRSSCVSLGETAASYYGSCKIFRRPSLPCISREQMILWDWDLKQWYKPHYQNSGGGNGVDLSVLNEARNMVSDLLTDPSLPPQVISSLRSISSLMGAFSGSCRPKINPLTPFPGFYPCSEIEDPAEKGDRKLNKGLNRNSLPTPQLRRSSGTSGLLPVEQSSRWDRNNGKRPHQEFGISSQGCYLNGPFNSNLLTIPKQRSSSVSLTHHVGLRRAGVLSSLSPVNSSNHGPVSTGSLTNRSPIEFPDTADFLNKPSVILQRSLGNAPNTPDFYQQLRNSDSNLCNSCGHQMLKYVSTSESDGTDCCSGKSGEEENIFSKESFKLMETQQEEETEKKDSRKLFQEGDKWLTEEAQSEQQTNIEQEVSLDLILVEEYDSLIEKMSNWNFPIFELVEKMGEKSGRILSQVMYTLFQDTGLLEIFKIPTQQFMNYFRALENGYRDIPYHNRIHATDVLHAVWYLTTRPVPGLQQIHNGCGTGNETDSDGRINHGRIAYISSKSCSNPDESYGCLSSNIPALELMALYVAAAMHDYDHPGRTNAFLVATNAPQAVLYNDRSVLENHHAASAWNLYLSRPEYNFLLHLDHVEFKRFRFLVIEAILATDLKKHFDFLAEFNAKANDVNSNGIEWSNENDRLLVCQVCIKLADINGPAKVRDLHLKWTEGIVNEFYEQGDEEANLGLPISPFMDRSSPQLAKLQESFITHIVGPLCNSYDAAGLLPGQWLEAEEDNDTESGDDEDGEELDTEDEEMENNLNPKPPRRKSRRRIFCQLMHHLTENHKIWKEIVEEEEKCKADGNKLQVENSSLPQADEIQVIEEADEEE
Chain of cGMP-inhibited 3',5'-cyclic phosphodiesterase 3A (Q14432 whole entry): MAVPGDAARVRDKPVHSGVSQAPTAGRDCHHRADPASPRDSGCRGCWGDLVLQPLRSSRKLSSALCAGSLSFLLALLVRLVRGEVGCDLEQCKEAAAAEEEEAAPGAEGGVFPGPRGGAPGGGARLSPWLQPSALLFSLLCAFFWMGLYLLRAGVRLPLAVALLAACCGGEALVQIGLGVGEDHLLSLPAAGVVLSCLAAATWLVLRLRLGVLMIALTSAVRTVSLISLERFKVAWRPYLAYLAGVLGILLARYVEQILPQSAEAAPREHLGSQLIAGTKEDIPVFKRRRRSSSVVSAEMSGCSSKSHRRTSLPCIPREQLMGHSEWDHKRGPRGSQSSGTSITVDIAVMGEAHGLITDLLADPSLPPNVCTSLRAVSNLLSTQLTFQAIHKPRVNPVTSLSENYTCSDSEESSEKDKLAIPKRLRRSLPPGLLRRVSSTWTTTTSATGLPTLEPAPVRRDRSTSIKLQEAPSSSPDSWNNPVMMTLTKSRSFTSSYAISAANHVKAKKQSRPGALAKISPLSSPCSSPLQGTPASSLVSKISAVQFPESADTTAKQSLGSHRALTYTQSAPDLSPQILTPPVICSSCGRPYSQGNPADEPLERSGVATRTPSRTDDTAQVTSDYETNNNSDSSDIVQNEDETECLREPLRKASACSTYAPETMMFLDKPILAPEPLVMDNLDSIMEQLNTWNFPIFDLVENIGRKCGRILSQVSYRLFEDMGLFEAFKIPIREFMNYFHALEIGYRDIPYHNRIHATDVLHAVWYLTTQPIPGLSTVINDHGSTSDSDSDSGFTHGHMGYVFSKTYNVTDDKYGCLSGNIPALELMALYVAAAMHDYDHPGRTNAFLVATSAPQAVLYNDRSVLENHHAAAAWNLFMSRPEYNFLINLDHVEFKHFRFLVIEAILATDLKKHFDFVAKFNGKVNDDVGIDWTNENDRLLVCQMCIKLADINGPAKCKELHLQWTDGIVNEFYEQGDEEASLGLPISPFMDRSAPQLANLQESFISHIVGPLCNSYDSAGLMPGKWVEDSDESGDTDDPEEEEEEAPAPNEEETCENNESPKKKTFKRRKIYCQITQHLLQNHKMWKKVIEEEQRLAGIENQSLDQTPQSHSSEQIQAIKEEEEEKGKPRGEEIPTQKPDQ
Chain of Ribonuclease SLFN12 (Homo sapiens) (Q8IYM2 whole entry): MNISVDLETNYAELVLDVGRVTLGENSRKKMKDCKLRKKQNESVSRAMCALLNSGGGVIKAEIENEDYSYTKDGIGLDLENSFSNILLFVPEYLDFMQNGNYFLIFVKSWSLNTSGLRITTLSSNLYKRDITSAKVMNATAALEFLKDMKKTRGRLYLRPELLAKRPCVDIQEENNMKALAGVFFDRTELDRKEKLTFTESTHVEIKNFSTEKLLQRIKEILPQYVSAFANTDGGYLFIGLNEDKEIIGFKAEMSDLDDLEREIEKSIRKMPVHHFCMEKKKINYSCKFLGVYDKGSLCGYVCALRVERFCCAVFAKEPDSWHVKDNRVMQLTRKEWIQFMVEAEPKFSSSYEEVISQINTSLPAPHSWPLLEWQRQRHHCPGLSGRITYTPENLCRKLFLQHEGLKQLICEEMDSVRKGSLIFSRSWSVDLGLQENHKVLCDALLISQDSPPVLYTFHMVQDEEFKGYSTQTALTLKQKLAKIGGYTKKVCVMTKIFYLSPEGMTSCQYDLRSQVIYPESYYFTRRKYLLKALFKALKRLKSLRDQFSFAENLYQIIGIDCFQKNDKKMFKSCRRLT

remaining at 1 h [2]: 108%
remaining at 1 h, 1 µM [3]: 82%
fraction unbound at 5 h [4]: 0.44
fraction unbound at 5 h [5]: 0.48
remaining at 5 h [6]: 93%
remaining at 5 h [7]: 96%
Structure (SMILES): CC1CC(=O)NN=C1c1ccc(F)c(F)c1 (racemic)
EC50 [1]: 64 nM
Activity [8]: inactive

IC50 [9]: 24 nM
IC50 [10]: 16 nM
Structure (SMILES): CC(=O)Nc1ccc(C2=NNC(=O)C[C@H]2C)cc1
EC50 [1]: > 1000 nM
Activity [8]: inactive

Structure (SMILES): CCN1N=C(c2ccc(N(CC)CC)c([N+](=O)[O-])c2)C(C)CC1=O (racemic)
Activity [11]: inactive
EC50 [1]: > 1000 nM
Activity [12]: inactive
Activity [8]: inactive

remaining at 1 h [2]: 89%
remaining at 1 h, 1 µM [3]: 26%
fraction unbound at 5 h [4]: 0.1
fraction unbound at 5 h [5]: 0.1
remaining at 5 h [6]: 104%
remaining at 5 h [7]: 96%
Structure (SMILES): CCN(CC)c1ccc(C2=NNC(=O)CC2C)cc1 (racemic)
EC50 [1]: 8.8 nM
Activity [8]: inactive

Structure (SMILES): CC(=O)Nc1ccc(C2=NNC(=O)C[C@H]2C)cc1[N+](=O)[O-]
EC50 [13]: 4.2 nM
Activity [11]: inactive
EC50 [1]: 4.9 nM
Activity [12]: inactive
Activity [8]: inactive

Structure (SMILES): CC1(C)C(=O)NN=C1c1ccc(N2CCOCC2)cc1
EC50 [1]: > 1000 nM
Activity [8]: inactive

Structure (SMILES): CC1(C)C(=O)NN=C1c1ccc(Cl)cc1
EC50 [1]: > 1000 nM
Activity [8]: inactive

Structure (SMILES): C[C@@H]1CC(=O)NN=C1c1ccc(N)cc1
EC50 [1]: > 1000 nM
Activity [8]: inactive

remaining at 1 h [2]: 83%
remaining at 1 h, 1 µM [3]: 105%
fraction unbound at 5 h [4]: 0.44
fraction unbound at 5 h [5]: 0.46
remaining at 5 h [6]: 104%
remaining at 5 h [7]: 108%
Structure (SMILES): C[C@@H]1CC(=O)NN=C1c1ccc(-c2cncnc2)cc1
Activity [11]: inactive
EC50 [1]: 13 nM
Activity [12]: inactive
Activity [8]: inactive

Structure (SMILES): CCCc1ccc(C2=NNC(=O)C[C@H]2C)cc1
EC50 [1]: 16 nM
Activity [8]: inactive

remaining at 1 h [2]: 81%
remaining at 1 h, 1 µM [3]: 92%
fraction unbound at 5 h [4]: 0.13
fraction unbound at 5 h [5]: 0.19
remaining at 5 h [6]: 93%
remaining at 5 h [7]: 86%
Structure (SMILES): C[C@@H]1CC(=O)NN=C1c1ccc(Cl)cc1
EC50 [13]: 29 nM
Activity [11]: inactive
EC50 [1]: 33 nM
Activity [12]: inactive
Activity [8]: inactive

IC50 [9]: 8 nM
IC50 [10]: 14 nM
Structure (SMILES): C[C@@H]1CC(=O)NN=C1c1ccc(Cl)c(Cl)c1
EC50 [13]: 5.6 nM
EC50 [1]: 4.5 nM
Ratio IC50/EC50 [14]: 2.4
Ratio IC50/EC50 [15]: 2.4
Activity [8]: inactive

Structure (SMILES): Cc1nc2cc(C3=NNC(=O)C[C@H]3C)ccc2[nH]1
EC50 [1]: > 1000 nM
Activity [8]: inactive

Structure (SMILES): C[C@@H]1CC(=O)NN=C1c1ccc(N2CCOCC2)cc1
EC50 [1]: 13 nM
Activity [8]: inactive

Structure (SMILES): C[C@H]1CC(=O)NN=C1c1ccc(F)c(F)c1
EC50 [1]: > 1000 nM
Activity [8]: inactive

Structure (SMILES): C[C@@H]1CC(=O)NN=C1c1ccc(N2CCOCC2)c(Cl)c1
EC50 [1]: 4.5 nM
Activity [8]: inactive

remaining at 1 h [2]: 109%
remaining at 1 h, 1 µM [3]: 102%
fraction unbound at 5 h [4]: 0.43
fraction unbound at 5 h [5]: 0.45
remaining at 5 h [6]: 80%
remaining at 5 h [7]: 101%
Structure (SMILES): CC1CC(=O)NN=C1c1ccc(N2CCOCC2)c(F)c1 (racemic)
EC50 [1]: 2.8 nM
Activity [8]: inactive

Structure (SMILES): CCN(CC)c1ccc(C2=NNC(=O)CC2C)cc1NC(C)=O (centres undefined)
EC50 [1]: > 1000 nM
Activity [8]: inactive

IC50 [9]: 25 nM
IC50 [10]: 100 nM
Activity [16]: Active
remaining at 1 h [2]: 95%
remaining at 1 h, 1 µM [3]: 23%
fraction unbound at 5 h [4]: 0.13
fraction unbound at 5 h [5]: 0.08
remaining at 5 h [6]: 85%
remaining at 5 h [7]: 87%
Structure (SMILES): CCN(CC)c1ccc(C2=NNC(=O)CC2C)cc1[N+](=O)[O-] (centres undefined)
EC50 [13]: 12 nM
Activity [11]: inactive
Activity [12]: inactive
Activity [8]: inactive

IC50 [9]: 2000 nM
IC50 [10]: 3500 nM
Structure (SMILES): C[C@@H]1CC(=O)NN=C1c1ccc(N2CCN(C)CC2)cc1
EC50 [13]: 684 nM
EC50 [1]: 310 nM
Ratio IC50/EC50 [14]: 2.4
Ratio IC50/EC50 [15]: 2.4
Activity [8]: inactive

Structure (SMILES): C[C@@H]1CC(=O)NN=C1c1ccc(C2=CCCCC2)cc1
EC50 [1]: 2.2 nM
Activity [8]: inactive

Structure (SMILES): C[C@@H]1CC(=O)NN=C1c1ccc(F)c(F)c1
Activity [11]: inactive
EC50 [1]: 22 nM
Activity [12]: inactive
Activity [8]: inactive

Structure (SMILES): CCN(CC)c1ccc(C2=NNC(=O)C[C@H]2C)cc1
EC50 [1]: 3.3 nM
Activity [8]: inactive

Structure (SMILES): C#Cc1cc(C2=NNC(=O)C[C@H]2C)ccc1NC(C)=O
EC50 [1]: 65 nM
Activity [8]: inactive

Structure (SMILES): C[C@H]1CC(=O)NN=C1c1ccc(N2CCOCC2)c(F)c1
Activity [11]: inactive
EC50 [1]: > 1000 nM
Activity [12]: inactive
Activity [8]: inactive

Structure (SMILES): CCNc1ccc(C2=NNC(=O)C[C@H]2C)cc1
EC50 [1]: 71 nM
Activity [8]: inactive

Structure (SMILES): CC(=O)Nc1ccc(C2=NNC(=O)C[C@H]2C)cc1N
EC50 [1]: > 1000 nM
Activity [8]: inactive

IC50 [9]: 120 nM
IC50 [10]: 260 nM
remaining at 1 h [2]: 94%
remaining at 1 h, 1 µM [3]: 99%
fraction unbound at 5 h [4]: 0.53
fraction unbound at 5 h [5]: 0.58
remaining at 5 h [6]: 87%
remaining at 5 h [7]: 105%
Structure (SMILES): CC1CC(=O)NN=C1c1ccc(N2CCOCC2)cc1 (racemic)
EC50 [13]: 11 nM
Activity [11]: inactive
EC50 [1]: 36 nM
Activity [12]: inactive
Ratio IC50/EC50 [14]: 2.4
Ratio IC50/EC50 [15]: 2.4
Activity [8]: inactive

IC50 [9]: 8 nM
IC50 [10]: 10 nM
Structure (SMILES): CC(=O)Nc1ccc(C2=NNC(=O)C[C@H]2C)cc1Cl
EC50 [13]: 31 nM
EC50 [1]: 24 nM
Ratio IC50/EC50 [14]: 0.38
Ratio IC50/EC50 [15]: 0.38
Activity [8]: inactive

Structure (SMILES): CCN(CC)c1ccc(C2=NNC(=O)C2(C)C)cc1
EC50 [1]: > 1000 nM
Activity [8]: inactive

Structure (SMILES): C[C@@H]1CC(=O)NN=C1c1ccc(C2CCCCC2)cc1
Activity [11]: inactive
EC50 [1]: 7.7 nM
Activity [12]: inactive
Activity [8]: inactive

Structure (SMILES): C[C@@H]1CC(=O)NN=C1c1ccc(F)cc1
EC50 [1]: 410 nM
Activity [8]: inactive

Structure (SMILES): CCN(CC)c1ccc(C2=NNC(=O)C[C@H]2C)cc1[N+](=O)[O-]
EC50 [1]: 3.8 nM
Activity [8]: inactive

Structure (SMILES): CCN(CC)c1ccc(C2=NNC(=O)CC2C)cc1N (centres undefined)
EC50 [1]: 240 nM
Activity [8]: inactive

Structure (SMILES): C[C@@H]1CC(=O)NN=C1c1ccc(-n2cnnc2)cc1
EC50 [1]: > 1000 nM
Activity [8]: inactive

Structure (SMILES): C[C@@H]1CC(=O)NN=C1c1ccc(I)cc1
EC50 [1]: 7.1 nM
Activity [8]: inactive

Structure (SMILES): CCNc1ccc(C2=NNC(=O)C[C@H]2C)cc1[N+](=O)[O-]
EC50 [1]: 1.1 nM
Activity [8]: inactive

Structure (SMILES): CC(=O)Nc1ccc(C2=NNC(=O)C[C@H]2C)cc1Br
EC50 [1]: 21 nM
Activity [8]: inactive

Structure (SMILES): C/C=C/c1ccc(C2=NNC(=O)C[C@H]2C)cc1
EC50 [1]: 8.8 nM
Activity [8]: inactive

Structure (SMILES): CC(=O)Nc1ccc(C2=NNC(=O)C[C@H]2C)cc1C(C)=O
EC50 [1]: 130 nM
Activity [8]: inactive

Structure (SMILES): CC1(C)C(=O)NN=C1c1ccc(N)cc1
EC50 [1]: > 1000 nM
Activity [8]: inactive
